Usually AUC stands for the area under the concentration-time curve, a measure of exposure. Read a low AUC as less exposure. A word on the Dmax: it is the largest share of the target that was removed. Broadly, the DC50 is the concentration at which degradation of the target reaches its halfway point.

From article PMC12046021 (Nature Communications, 2025) come the findings set out here.

Data set [1] is described as follows: PK study in mice. The settings on record: male, ICR, mouse, plasma, po, 3 mg/kg. Type of data set: in vivo.
Data set [2] is described as follows: PK study in rats. Type of data set: in vivo. The settings on record: male, Sprague Dawley, rat, plasma, po, 3 mg/kg.
For data set [3], the target named is T1, IKZF2 (Homo sapiens, UniProt Q96SW2+Q9UKS7). Description: IKZF2 HiBiT degradation assay in HEK293 cells. Type of data set: cell-based. The settings on record: for Dmax: HEK293, read-out: IKZF2 degradation Dmax. A general note: HiBiT is a short tag that completes a luciferase, so light tracks the accessible tagged protein.
In data set [4] the target is SALL4 (Homo sapiens, UniProt Q9UJQ4). Description: SALL4 HiBiT degradation assay in HEK293 cells. Type of data set: cell-based. The method, boiled down:
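Each HiBiT-tagged target construct was integrated into the FRT site by the FLP-IN system, and integration was checked by lytic HiBiT detection. Cells got test compound at 0.017 nM to 10 µM, with DMSO as vehicle control, for 6 h. HiBiT signal was then read by lytic luminescence detection. DC50 and Dmax came from a four-parameter dose-response fit.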

Data set [5] addresses hERG channel (Homo sapiens, UniProt Q12809). Description: hERG channel inhibition, manual patch-clamp. In kind it is cell-based. For orientation: The hERG channel carries a current that helps repolarise heart muscle cells.
Data set [6] addresses T1, IKZF2. Description: IKZF2 FACS assay in primary human Tregs. In kind it is cell-based. The settings on record: read-out: IKZF2 degradation Dmax in human Treg cells. The method, boiled down: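 Thawed human PBMCs were resuspended in RPMI with 10% FBS and 1% P/S. They were treated with test compound at 0.05 nM to 1 μM, with DMSO as vehicle control, for 3 or 6 h. IKZF2 in Treg cells was then assessed by FACS under a defined gating strategy.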
(In general: A flow cytometer gives signals particle by particle.)

Data set [7] deals with IL-2. In words: IL-2 production in Jurkat cells. In kind it is cell-based, human. The settings on record: Jurkat stimulated with anti-CD3/CD28, bead-to-cell ratio 1:4.

T1 sequence (Q9UKS7 whole entry): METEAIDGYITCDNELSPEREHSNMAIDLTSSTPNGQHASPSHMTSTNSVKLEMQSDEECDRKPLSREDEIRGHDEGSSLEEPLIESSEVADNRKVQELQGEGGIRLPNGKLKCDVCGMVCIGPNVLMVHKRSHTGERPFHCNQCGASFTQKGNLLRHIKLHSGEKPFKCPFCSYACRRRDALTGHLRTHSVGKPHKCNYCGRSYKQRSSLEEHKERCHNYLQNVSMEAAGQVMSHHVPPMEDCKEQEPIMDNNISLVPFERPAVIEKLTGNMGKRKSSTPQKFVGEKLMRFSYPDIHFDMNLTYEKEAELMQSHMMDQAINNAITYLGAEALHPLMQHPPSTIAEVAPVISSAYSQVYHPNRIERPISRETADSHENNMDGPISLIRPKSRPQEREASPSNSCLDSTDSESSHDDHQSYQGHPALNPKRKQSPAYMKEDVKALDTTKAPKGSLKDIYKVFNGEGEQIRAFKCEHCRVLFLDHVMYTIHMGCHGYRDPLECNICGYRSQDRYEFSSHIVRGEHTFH
T1 sequence (Q96SW2 whole entry): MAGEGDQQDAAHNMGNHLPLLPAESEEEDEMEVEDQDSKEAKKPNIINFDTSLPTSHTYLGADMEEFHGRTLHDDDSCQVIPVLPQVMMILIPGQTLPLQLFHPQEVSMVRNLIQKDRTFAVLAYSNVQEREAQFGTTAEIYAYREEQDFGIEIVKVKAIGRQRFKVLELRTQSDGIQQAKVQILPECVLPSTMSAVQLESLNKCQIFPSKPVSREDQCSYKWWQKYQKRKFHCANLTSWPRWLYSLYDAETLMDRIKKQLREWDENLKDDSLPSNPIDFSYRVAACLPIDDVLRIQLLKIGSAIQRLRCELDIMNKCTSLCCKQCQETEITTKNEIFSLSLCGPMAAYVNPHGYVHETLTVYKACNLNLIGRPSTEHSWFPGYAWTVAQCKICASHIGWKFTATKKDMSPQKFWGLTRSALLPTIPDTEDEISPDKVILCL
T1 sequence (Q16531 whole entry partner): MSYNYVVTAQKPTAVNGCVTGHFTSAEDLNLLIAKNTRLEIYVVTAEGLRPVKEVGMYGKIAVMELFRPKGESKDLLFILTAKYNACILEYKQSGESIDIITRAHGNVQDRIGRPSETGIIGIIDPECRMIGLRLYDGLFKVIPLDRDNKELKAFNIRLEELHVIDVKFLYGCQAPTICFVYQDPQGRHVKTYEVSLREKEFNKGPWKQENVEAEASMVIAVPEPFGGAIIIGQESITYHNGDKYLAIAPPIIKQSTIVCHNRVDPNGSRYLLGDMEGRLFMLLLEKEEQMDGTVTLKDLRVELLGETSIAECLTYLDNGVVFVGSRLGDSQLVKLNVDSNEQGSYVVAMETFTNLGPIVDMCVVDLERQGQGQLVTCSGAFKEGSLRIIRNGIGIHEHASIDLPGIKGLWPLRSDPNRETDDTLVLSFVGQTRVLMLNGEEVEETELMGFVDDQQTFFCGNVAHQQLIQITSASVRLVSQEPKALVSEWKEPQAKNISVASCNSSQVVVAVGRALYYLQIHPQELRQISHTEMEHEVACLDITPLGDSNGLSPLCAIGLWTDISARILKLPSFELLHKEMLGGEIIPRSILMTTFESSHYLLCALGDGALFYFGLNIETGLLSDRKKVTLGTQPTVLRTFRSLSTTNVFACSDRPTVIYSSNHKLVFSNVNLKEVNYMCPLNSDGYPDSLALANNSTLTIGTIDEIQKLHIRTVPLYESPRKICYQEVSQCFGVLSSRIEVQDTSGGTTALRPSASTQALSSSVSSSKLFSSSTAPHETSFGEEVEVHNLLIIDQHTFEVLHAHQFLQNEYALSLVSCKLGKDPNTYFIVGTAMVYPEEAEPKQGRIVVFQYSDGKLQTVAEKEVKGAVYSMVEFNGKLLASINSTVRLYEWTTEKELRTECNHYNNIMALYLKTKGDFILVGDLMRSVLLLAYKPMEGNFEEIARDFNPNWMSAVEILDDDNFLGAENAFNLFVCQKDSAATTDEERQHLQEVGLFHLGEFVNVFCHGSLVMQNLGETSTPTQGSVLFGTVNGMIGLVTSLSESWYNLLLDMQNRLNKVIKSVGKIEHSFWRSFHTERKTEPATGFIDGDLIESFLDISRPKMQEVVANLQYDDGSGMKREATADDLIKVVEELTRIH
Sequence of SALL4 (Q96SW2 whole entry partner): as the sequence (Q96SW2 whole entry) above
Sequence of SALL4 (Q16531 whole entry partner): as the sequence (Q16531 whole entry partner) above
Sequence of SALL4 (Q9UJQ4 whole entry): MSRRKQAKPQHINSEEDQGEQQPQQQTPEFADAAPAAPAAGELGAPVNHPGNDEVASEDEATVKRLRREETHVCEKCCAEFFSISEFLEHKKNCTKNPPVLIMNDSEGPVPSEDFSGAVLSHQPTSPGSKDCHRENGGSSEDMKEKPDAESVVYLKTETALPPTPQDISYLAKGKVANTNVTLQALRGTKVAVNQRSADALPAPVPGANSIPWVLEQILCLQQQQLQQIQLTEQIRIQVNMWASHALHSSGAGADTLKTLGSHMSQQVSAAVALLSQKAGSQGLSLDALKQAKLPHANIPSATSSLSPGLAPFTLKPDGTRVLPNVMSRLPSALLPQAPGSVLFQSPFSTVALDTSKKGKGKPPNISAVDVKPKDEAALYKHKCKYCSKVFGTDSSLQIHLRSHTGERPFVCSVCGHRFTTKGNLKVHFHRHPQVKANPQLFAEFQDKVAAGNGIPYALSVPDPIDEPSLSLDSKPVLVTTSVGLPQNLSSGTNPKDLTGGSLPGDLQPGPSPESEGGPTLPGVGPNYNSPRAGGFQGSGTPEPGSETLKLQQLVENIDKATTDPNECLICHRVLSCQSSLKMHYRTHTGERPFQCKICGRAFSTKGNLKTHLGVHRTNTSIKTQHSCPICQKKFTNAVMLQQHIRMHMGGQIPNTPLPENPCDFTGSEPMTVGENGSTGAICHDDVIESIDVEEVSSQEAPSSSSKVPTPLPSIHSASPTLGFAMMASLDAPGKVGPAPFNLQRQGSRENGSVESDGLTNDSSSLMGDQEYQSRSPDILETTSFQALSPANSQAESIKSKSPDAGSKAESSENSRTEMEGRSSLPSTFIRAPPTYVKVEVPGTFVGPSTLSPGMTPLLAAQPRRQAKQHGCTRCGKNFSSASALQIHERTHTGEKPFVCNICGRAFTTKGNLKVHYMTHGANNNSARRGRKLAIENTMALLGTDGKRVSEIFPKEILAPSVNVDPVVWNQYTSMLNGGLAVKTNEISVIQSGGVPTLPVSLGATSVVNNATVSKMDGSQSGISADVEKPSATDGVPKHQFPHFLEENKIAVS
Sequence of hERG channel (Q12809 whole entry): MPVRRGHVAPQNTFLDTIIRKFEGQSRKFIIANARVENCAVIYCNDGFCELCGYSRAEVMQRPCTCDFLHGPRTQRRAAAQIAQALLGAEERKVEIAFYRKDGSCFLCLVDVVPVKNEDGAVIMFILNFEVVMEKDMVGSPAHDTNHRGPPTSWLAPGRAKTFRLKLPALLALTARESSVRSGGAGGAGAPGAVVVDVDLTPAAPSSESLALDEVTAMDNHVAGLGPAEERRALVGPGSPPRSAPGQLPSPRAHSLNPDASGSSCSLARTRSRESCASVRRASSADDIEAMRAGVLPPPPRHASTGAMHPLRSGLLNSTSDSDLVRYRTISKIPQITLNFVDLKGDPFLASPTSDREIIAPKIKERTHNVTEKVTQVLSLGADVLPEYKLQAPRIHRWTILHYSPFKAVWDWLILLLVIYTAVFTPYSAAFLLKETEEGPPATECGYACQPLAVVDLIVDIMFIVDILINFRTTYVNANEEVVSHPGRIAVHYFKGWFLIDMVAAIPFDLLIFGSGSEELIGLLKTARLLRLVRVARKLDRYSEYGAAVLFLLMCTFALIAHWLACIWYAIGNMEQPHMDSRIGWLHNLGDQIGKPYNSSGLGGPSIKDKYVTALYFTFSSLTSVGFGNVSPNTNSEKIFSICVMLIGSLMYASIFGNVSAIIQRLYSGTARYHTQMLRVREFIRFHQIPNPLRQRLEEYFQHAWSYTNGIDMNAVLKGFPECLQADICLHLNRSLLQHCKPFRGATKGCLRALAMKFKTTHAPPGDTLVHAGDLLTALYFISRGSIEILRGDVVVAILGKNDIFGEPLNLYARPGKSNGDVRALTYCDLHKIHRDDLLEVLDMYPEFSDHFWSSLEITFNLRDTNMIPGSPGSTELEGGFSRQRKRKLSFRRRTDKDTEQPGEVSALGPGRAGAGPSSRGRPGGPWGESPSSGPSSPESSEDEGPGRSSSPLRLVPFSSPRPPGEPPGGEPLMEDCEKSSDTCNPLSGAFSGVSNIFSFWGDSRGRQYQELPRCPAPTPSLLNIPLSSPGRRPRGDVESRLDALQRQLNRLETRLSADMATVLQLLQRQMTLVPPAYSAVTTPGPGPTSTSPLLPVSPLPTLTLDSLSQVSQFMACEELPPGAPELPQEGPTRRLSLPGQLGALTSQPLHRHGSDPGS

Take `O=C1CCC(N2Cc3c(ccc4c3OCC43CCN(Cc4ccccc4)CC3)C2=O)C(=O)N1` (stereo not drawn) [Compound 5]: the figures for the AUC in data set [1] and in data set [2] were 1340 ng·h/mL and 1170 ng·h/mL, respectively.

On to `O=C1CCC(N2Cc3c(ccc4c3OCC43CCC(Oc4ccccc4)CC3)C2=O)C(=O)N1` (stereo not drawn) [Compound 7], for which the Dmax in data set [3] was found to be 38%.

On to `O=C1CCC(N2Cc3c(ccc4c3OCC43CCN(Cc4ccccc4)C3)C2=O)C(=O)N1` (stereo not drawn) [Compound 8], for which the Dmax in data set [3] stood at 33%.

For the compound `O=C1CCC(N2Cc3c(ccc4c3OCC43CCCN(Cc4ccccc4)CC3)C2=O)C(=O)N1` (stereo not drawn) [Compound 9], in data set [3], the Dmax is 17%.

`O=C1CCC(N2Cc3c(ccc4c3OCCC43CCN(Cc4ccccc4)CC3)C2=O)C(=O)N1` (stereo not drawn) [Compound 10]: in data set [3], the Dmax worked out at 39%.

For `O=C1CCC(N2Cc3c(ccc4c3OCC43CCN(Cc4ccccc4)CC3(F)F)C2=O)C(=O)N1` (stereo not drawn) [Compound 12], the Dmax in data set [3] was 68%.

For `O=C1CCC(N2Cc3c(ccc4c3OCC43CCN(CC4CCCCC4)CC3)C2=O)C(=O)N1` (stereo not drawn) [Compound 13], in data set [3], the Dmax was determined as 69%.

Take `O=C1CCC(N2Cc3c(ccc4c3OCC43CCN(Cc4ccccn4)CC3)C2=O)C(=O)N1` (stereo not drawn) [Compound 14]: the Dmax in data set [3] is 64%.

On to `O=C1CCC(N2Cc3c(ccc4c3OCC43CCN(Cc4ccsc4)CC3)C2=O)C(=O)N1` (stereo not drawn) [Compound 15], for which the Dmax in data set [3] was found to be 84%.

For `O=C1CCC(N2Cc3cc(C4CCN(Cc5ccccc5)CC4)ccc3C2=O)C(=O)N1` (stereo not drawn) [DKY709], the Dmax in data set [4] (HEK293, read-out: SALL4 degradation Dmax) was found to be 55%; in data set [3], 73%; in data set [6] it was 73%. In addition, the DC50 in data set [4] (read-out: SALL4 degradation DC50, HiBiT, HEK293, 6 h) worked out at 4.9 nM; in data set [3] (read-out: IKZF2 degradation DC50, HiBiT, HEK293, 6 h) it was 1.5 nM. For the same compound, in data set [3] (IKZF2 HiBiT, HEK293), the “time to reach maximal IKZF2 degradation (Dmax plateau)” value is more than 6 h. The “hERG inhibition IC30” value in data set [5] is reported as 3.0 µM. In addition, the “IL-2 concentration in the supernatant (in words)” value in data set [7] is reported as “increase in IL-2 concentration in the supernatant”.
